# Activity calls are given as the source filed them. The rule behind the calls is not given here.
# System: Fibroblast
# Assay: Cytotoxicity against DM2 patient derived fibroblast assessed as cell viability at 5 uM incubated for 48 hrs by Cell Titre-Glo assay
# Assay type: cell-based
# Conditions: human
# Summary of the method: (§1)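 DM2 patient-derived fibroblasts were grown in high-glucose DMEM with 20% FBS at 37 °C, 5% CO2. After 48 h of compound treatment, viability was read as CellTiter-Glo luminescence after 10 min at room temperature (n = 6 replicates, one independent experiment).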
row,Compound,Activity
1,Cc1ccc2nc(Nc3ccc4nc(NC5CCN(Cc6ccccc6)CC5)sc4c3)nc(NCCCO)c2c1,Toxic
2,Cc1ccc2nc(Nc3ccc4nc(NCC(C)(C)O)sc4c3)nc(NCCCO)c2c1,Non-Toxic
3,Cc1ccc2nc(Nc3ccc4nc(N5CCN(C)CC5)sc4c3)nc(NCCCO)c2c1,Toxic
4,Cc1ccc2nc(Nc3ccc4cnn(C)c4c3)nc(NCCCO)c2c1,Toxic
5,Cc1ccc2nc(Nc3ccc4nc(NCCN5CCOCC5)sc4c3)nc(NCCCO)c2c1,Toxic
6,Cc1ccc2nc(Nc3ccc4nc(NCC(C)C)sc4c3)nc(NCCCO)c2c1,Toxic
7,Cc1ccc2nc(Nc3ccc4nc(-c5ccc(F)cc5)sc4c3)nc(NCCCO)c2c1,Toxic
8,Cc1ccc2nc(Nc3ccc4nc(N5CCOCC5)sc4c3)nc(NCCCO)c2c1,Toxic
9,Cc1ccc2nc(Nc3ccc4nc(NCCN(C)C)sc4c3)nc(NCCCO)c2c1,Non-Toxic

# Organism: Homo sapiens
# Assay: Inhibition of r(CCUG)12-MBNL1 complex formation (unknown origin) assessed as rescue of IR exon 11 splicing defect at 5 uM by RT-PCR analysis
# Set-up: scale not given: the % may be the effect or the level left
# Conditions: not given
# Summary of the method: (§2)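 DM2 patient fibroblasts were treated at ~40% confluency for 48 h. About 1 μg of total RNA was reverse transcribed, and IR exon 11 was PCR-amplified for 35 cycles (95 °C/58 °C/72 °C). Products were resolved on 2% agarose stained with ethidium bromide and quantified by densitometry. Percent rescue was calculated as (DM2 untreated − treated exclusion)/(DM2 untreated − WT exclusion) × 100.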
row,Compound,Activity
1,OCCCNc1nc(Nc2ccc3c(c2)OCCO3)nc2ccccc12,50%
2,Cc1ccc2nc(Nc3ccc4nc(NCC(C)(C)O)sc4c3)nc(NCCCO)c2c1,30%
3,Cc1ccc2nc(Nc3ccc4nc(NCCN(C)C)sc4c3)nc(NCCCO)c2c1,inactive

# System: not listed separately
# Assay: Induction of disruption of r(CCUG)12-MBNL1 complex (unknown origin) incubated for 15 mins by TR-FRET assay
# Set-up: species or system Homo sapiens
# Conditions: not given
# Summary of the method: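 Biotinylated r(CCUG)12 was folded at 60 °C for 5 min in 20 mM HEPES pH 7.5, 110 mM KCl, 10 mM NaCl. It was then brought to assay buffer (plus 2 mM MgCl2, 2 mM CaCl2, 5 mM DTT, 0.1% BSA, 0.5% Tween-20) and preincubated 15 min with MBNL1-His6 (final 80 nM RNA, 60 nM protein). Compound was added for 15 min, then streptavidin-XL665 (40 nM) and anti-His6-Tb (0.44 ng/μL) for 30 min at room temperature. TR-FRET 545/665 ratios were read; IC50 was taken from dose-response fits.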
row,Compound,IC50 [µM]
1,CN(C)c1nc(Nc2ccc(C(N)=O)cc2)nc2ccccc12,50
2,OCCCNc1nc(Nc2ccc3c(c2)OCCO3)nc2ccccc12,50
3,Cc1c(Nc2nc(NCCCO)c3ccccc3n2)ccc2c1OCCO2,135
4,OCCCNc1nc(Nc2ccccc2)nc2ccccc12,165
5,COC(=O)c1cccc(Nc2nc(N)c3ccccc3n2)c1,200
6,C=CCNc1nc(Nc2ccc(O)cc2)nc2ccccc12,85
7,CCNc1nc(Nc2ccc(O)cc2)nc2ccccc12,100
8,Cc1ccc2nc(Nc3ccc4nc(NC5CCN(Cc6ccccc6)CC5)sc4c3)nc(NCCCO)c2c1,0.4
9,CCNc1nc(Nc2ccc(NC(C)=O)cc2)nc2ccccc12,30
10,CN1CCN(c2nc(Nc3ccc(O)cc3)nc3ccccc23)CC1,155
11,OCCCNc1nc(Nc2ccc3c(c2)OCCO3)nc2c(F)cccc12,200
12,CC(=O)Nc1cccc(Nc2nc(NCC3CCCO3)c3ccccc3n2)c1 (stereo not given),90
13,COc1cccc(Nc2nc(NCCCO)c3ccccc3n2)c1,100
14,Cc1ccc2nc(Nc3ccc4nc(-c5cc[nH]n5)sc4c3)nc(NCCCO)c2c1,20
15,Cc1nc2ccc(Nc3nc(NCCCO)c4ccccc4n3)cc2s1,7
16,Cc1ccc2nc(Nc3ccc4nc(C)oc4c3)nc(NCCCO)c2c1,10
17,OCCCNc1nc(Nc2cccc(F)c2)nc2ccccc12,135
18,COc1ccc(Nc2nc(N(C)C)c3ccccc3n2)cc1,65
19,Cc1ccc2nc(Nc3ccc4nc(NCC(C)(C)O)sc4c3)nc(NCCCO)c2c1,1
20,Cc1n[nH]c2nc(Nc3ccc4c(c3)OCCO4)nc(NCCCO)c12,200
21,CN(C)c1ccc(Nc2nc(N(C)C)c3ccccc3n2)cc1,60

row,Compound,IC50 [µM]
1,Cc1ccc2nc(Nc3ccc4nc(N5CCN(C)CC5)sc4c3)nc(NCCCO)c2c1,1
2,Cc1ccc2nc(Nc3ccc4nc(-c5cccc(F)c5)sc4c3)nc(NCCCO)c2c1,200
3,CC(=O)c1cccc(Nc2nc(NCCCO)c3ccccc3n2)c1,75
4,OCCCNc1nc(Nc2ccc3c(c2)OCCO3)nc2c1CCCC2,90
5,Cc1nc2ccc(Nc3nc(NCCCO)c4ccccc4n3)cc2o1,10
6,CC(=O)Nc1cccc(Nc2nc(N(C)C)c3ccccc3n2)c1,80
7,Cc1ccc2nc(Nc3ccc4nc(C(N)=O)sc4c3)nc(NCCCO)c2c1,200
8,COCCn1cncc1CNC(=O)Nc1ccc2cnn(C)c2c1,200
9,Cn1ncc2ccc(Nc3nc(NCCCO)c4ccccc4n3)cc21,30
10,Cc1ccc2nc(Nc3ccc4nc(NCCOc5ccccc5)sc4c3)nc(NCCCO)c2c1,110
11,CN(C)c1ccc(Nc2nc(N3CCOCC3)c3ccccc3n2)cc1,200
12,Cc1ccc2nc(Nc3ccc4c(c3)OCCO4)nc(NCCCO)c2c1,12.7
13,Cc1ccc2nc(Nc3ccc4nc(NCc5ccc6c(c5)OCO6)sc4c3)nc(NCCCO)c2c1,105
14,CC(=O)Nc1ccc(Nc2nc(NCCO)c3ccccc3n2)cc1,60
15,Cc1ccc2nc(Nc3ccc4nc(-c5ccc6[nH]ccc6c5)sc4c3)nc(NCCCO)c2c1,200
16,CC(=O)c1cccc(Nc2nc(N(C)C)c3ccccc3n2)c1,100
17,CC(O)c1cccc(Nc2nc(N3CCCC3)c3ccccc3n2)c1 (stereo not given),70
18,OCCCNc1nc(Nc2ccc(O)cc2)nc2ccccc12,95
19,CNc1nc(Nc2cccc(O)c2)nc2ccccc12,105
20,CCn1nc(CNC(=O)CN(C)C2CCNCC2)c2ccccc21,70
21,Cc1ccc2nc(Nc3ccc4nc(NCCOCc5ccccc5)sc4c3)nc(NCCCO)c2c1,20

row,Compound,IC50 [µM]
1,CC(=O)Nc1ccc(Nc2nc(N3CCCC3)c3ccccc3n2)cc1,35
2,COc1ccc(Nc2nc(NCCCO)c3ccccc3n2)cc1,40
3,CN1CCOc2cc(Nc3nc(NCCCO)c4ccccc4n3)ccc21,70
4,CC(O)c1cccc(Nc2nc(N(C)C)c3ccccc3n2)c1 (stereo not given),95
5,OCCCNc1nc(Nc2cccc(O)c2)nc2ccccc12,200
6,OCCCNc1nc(Nc2ccc3c(c2)OCCO3)nc2ccc(F)cc12,60
7,Cc1ccc2nc(Nc3ccc4cnn(C)c4c3)nc(NCCCO)c2c1,30
8,Cc1cccc2c(NCCCO)nc(Nc3ccc4c(c3)OCCO4)nc12,105
9,Cn1nc(Nc2nc(NCCCO)c3ccccc3n2)c2ccccc21,200
10,COc1cc(-c2nc3cc(-n4cnnn4)ccc3[nH]2)ccc1OCCN1CCCC1,70
11,COc1cccc(Nc2nc(N(C)C)c3ccccc3n2)c1,85
12,CN(C)c1nc(Nc2cccc(O)c2)nc2ccccc12,75
13,OCCCNc1nc(Nc2ccc3c(c2)OCCO3)nc2c1COC2,200
14,Cc1ccc2nc(Nc3ccc4nc(NCCN5CCOCC5)sc4c3)nc(NCCCO)c2c1,0.3
15,OCCCNc1nc(Nc2ccc3c(c2)OCO3)nc2ccccc12,200
16,CC(=O)Nc1ccc(Nc2nc(NCCCO)c3ccccc3n2)cc1,200
17,CCNc1nc(Nc2cccc(O)c2)nc2ccccc12,135
18,Cc1ccc2nc(Nc3ccc4nc(NCC(C)C)sc4c3)nc(NCCCO)c2c1,0.3
19,OCCCNc1nc(Nc2ccc3c(c2)OC(F)(F)O3)nc2ccccc12,170
20,Cc1ccc2nc(Nc3ccc4nc(-c5ccc(F)cc5)sc4c3)nc(NCCCO)c2c1,200
21,Cc1ccccc1Nc1nc(NCCCO)c2ccccc2n1,80

row,Compound,IC50 [µM]
1,Cc1ccc2nc(Nc3ccc4nc(-c5ccccc5C)sc4c3)nc(NCCCO)c2c1,200
2,CC(=O)Nc1cccc(Nc2nc(NCCCO)c3ccccc3n2)c1,110
3,Cc1ccc2nc(Nc3ccc4nc(NCCc5ccc(S(N)(=O)=O)cc5)sc4c3)nc(NCCCO)c2c1,10
4,CCOc1ccc(C(=O)Nc2cc(-c3nc4ccccc4[nH]3)ccc2Cl)cc1[N+](=O)[O-],105
5,Cc1ccc(Nc2nc(NCCCO)c3ccccc3n2)cc1,150
6,CN(c1ccc2c(c1)OCCO2)c1nc(NCCCO)c2ccccc2n1,200
7,CN(C)c1ccc(Nc2nc(NCCCO)c3ccccc3n2)cc1,40
8,CN(C)c1nc(Nc2ccc(O)cc2)nc2ccccc12,70
9,Cc1ccc2nc(Nc3ccc4nc(N5CCOCC5)sc4c3)nc(NCCCO)c2c1,0.2
10,COc1ccc(Nc2nc(NCCO)c3ccccc3n2)cc1Cl,50
11,CCOc1cc(-c2nc3cc(-n4cnnn4)ccc3[nH]2)ccc1O,200
12,OCCCNc1nc(Nc2ccc3c(c2)OCCO3)nc2cc(F)ccc12,200
13,CC(=O)Nc1cccc(Nc2nc(N3CCCC3)c3ccccc3n2)c1,70
14,CC(=O)Nc1ccc(Nc2nc(NCC3CCCO3)c3ccccc3n2)cc1 (stereo not given),45
15,CC(C)(C)C(Cn1ccnc1)NC(=O)Nc1ccc2[nH]ncc2c1 (stereo not given),190
16,Cc1ccc2nc(Nc3ccc4nc(N(CCO)CCO)sc4c3)nc(NCCCO)c2c1,10
17,CN(C)c1nc(Nc2ccc3c(c2)OCCO3)nc2ccccc12,80
18,Cc1ccc2nc(Nc3ccc4nc(NCCN(C)C)sc4c3)nc(NCCCO)c2c1,4

# Organism: Homo sapiens
# Assay: Binding affinity to r(GACAGCCUGCUGUC)2 (unknown origin) duplex assessed as resonance shift in H6 and H8 protons of RNA […] by 1D NMR spectroscopy
# Conditions: not given
# Summary of the method: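 For 1D NMR, RNA at 100 μM in 100% D2O was titrated with compound at 0.5, 1.0, 1.5 and 2.0 compound:RNA molar ratios, each in a separate sample.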
row,Compound,Activity
1,OCCCNc1nc(Nc2ccc3c(c2)OCCO3)nc2ccccc12,Active
2,COc1ccc(Nc2nc(NCCCO)c3ccccc3n2)cc1,Active
3,CN(C)c1ccc(Nc2nc(NCCCO)c3ccccc3n2)cc1,Active
4,CC(=O)Nc1ccc(Nc2nc(NCC3CCCO3)c3ccccc3n2)cc1 (stereo not given),Active

# Organism: Homo sapiens
# Assay: Binding affinity to r(GACAGCCUGCUGUC)2 duplex (unknown origin) assessed as positive phase signal at 300 uM by waterLOGSY NMR spectroscopy
# Conditions: not given
# Summary of the method: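 For WaterLOGSY NMR, each compound at 300 μM was run alone or with 15 μM RNA (20:1 compound:RNA) in H2O containing 5% D2O by volume.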
row,Compound,Activity
1,CN(C)c1nc(Nc2ccc(C(N)=O)cc2)nc2ccccc12,inactive
2,OCCCNc1nc(Nc2ccc3c(c2)OCCO3)nc2ccccc12,Active
3,CCNc1nc(Nc2ccc(NC(C)=O)cc2)nc2ccccc12,inactive
4,CC(=O)Nc1ccc(Nc2nc(N3CCCC3)c3ccccc3n2)cc1,inactive
5,COc1ccc(Nc2nc(NCCCO)c3ccccc3n2)cc1,Active
6,CN(C)c1ccc(Nc2nc(NCCCO)c3ccccc3n2)cc1,Active
7,CC(=O)Nc1ccc(Nc2nc(NCC3CCCO3)c3ccccc3n2)cc1 (stereo not given),Active

# System: Fibroblast
# Assay: Cytotoxicity against DM2 patient derived fibroblast assessed as cell viability upto 20 uM incubated for 48 hrs by Cell Titre-Glo assay
# Assay type: cell-based
# Conditions: human
# Summary of the method: as §1
row,Compound,Activity
1,OCCCNc1nc(Nc2ccc3c(c2)OCCO3)nc2ccccc12,Non-Toxic
2,COc1ccc(Nc2nc(NCCCO)c3ccccc3n2)cc1,Non-Toxic
3,CN(C)c1ccc(Nc2nc(NCCCO)c3ccccc3n2)cc1,Non-Toxic
4,CC(=O)Nc1ccc(Nc2nc(NCC3CCCO3)c3ccccc3n2)cc1 (stereo not given),Non-Toxic

# Organism: Homo sapiens
# Assay: Inhibition of r(CCUG)12-MBNL1 complex formation (unknown origin) assessed as rescue of IR exon 11 splicing defect at 1 uM by RT-PCR analysis
# Set-up: scale not given: the % may be the effect or the level left
# Conditions: not given
# Summary of the method: as §2
row,Compound,Activity
1,OCCCNc1nc(Nc2ccc3c(c2)OCCO3)nc2ccccc12,12%
2,Cc1ccc2nc(Nc3ccc4nc(NCCN(C)C)sc4c3)nc(NCCCO)c2c1,inactive
